# HCV core dimer: inhibitors of HCV core protein dimerization, primary screen, biochemical, TR-FRET, high-throughput. TR-FRET GST/Flag-core106 dimerization, 1536-well. hit rate 0.33% among 300,000. AID 1899, 2009. inhibition, % at 5 µM;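 active = inhibition above the mean of all tested compounds plus 3 SD, set per screening campaign, cut at about 45% in these data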
#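 System: GST/Flag-tagged HCV core106 proteins. Incubation: compound-protein-antibody incubation 4 h at 22.5 °C. Technique: HTRF with 340 nm excitation, 617/671 nm emission. Medium: KF-containing HEPES buffer, pH 7.45, DTT, CHAPS, BSA. Read-out: inhibition (%) from 671 over 617 nm ratio. Also added: Eu(K)-anti-GST 90 ng/mL plus XL665-anti-Flag 1 µg/mL.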
# FID counter: compounds displacing fluorescent DNA intercalator, primary screen, artefact control for HCV NS3 helicase inhibitor project, biochemical, FID fluorescence; DNA fluorescent intercalator displacement; inhibition, % at 7.9 µM; hit rate 0.17% among 290,000; AID 1845, 2009; in the data active = inhibition above about 37%;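 note: 0% = vehicle and 100% = reference compound; higher means more ethidium bromide displaced from hairpin DNA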
# DAGLB inh: DAGLB lipase inhibitors, primary screen, biochemical, fluorescence, HTS. Diacylglycerol lipase-beta (Homo sapiens), Q8NCG7. HEK293T DAGLB membrane lysate, EnzChek fluorogenic substrate. inhibition, % at 5.17 µM. hit rate 0.059% among 340,000. AID 504411, 2011; in the data active = inhibition above about 34%;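 note: 0% = enzyme with vehicle and 100% = wells lacking enzyme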
# Target sequence (Q8NCG7 whole entry, looked up): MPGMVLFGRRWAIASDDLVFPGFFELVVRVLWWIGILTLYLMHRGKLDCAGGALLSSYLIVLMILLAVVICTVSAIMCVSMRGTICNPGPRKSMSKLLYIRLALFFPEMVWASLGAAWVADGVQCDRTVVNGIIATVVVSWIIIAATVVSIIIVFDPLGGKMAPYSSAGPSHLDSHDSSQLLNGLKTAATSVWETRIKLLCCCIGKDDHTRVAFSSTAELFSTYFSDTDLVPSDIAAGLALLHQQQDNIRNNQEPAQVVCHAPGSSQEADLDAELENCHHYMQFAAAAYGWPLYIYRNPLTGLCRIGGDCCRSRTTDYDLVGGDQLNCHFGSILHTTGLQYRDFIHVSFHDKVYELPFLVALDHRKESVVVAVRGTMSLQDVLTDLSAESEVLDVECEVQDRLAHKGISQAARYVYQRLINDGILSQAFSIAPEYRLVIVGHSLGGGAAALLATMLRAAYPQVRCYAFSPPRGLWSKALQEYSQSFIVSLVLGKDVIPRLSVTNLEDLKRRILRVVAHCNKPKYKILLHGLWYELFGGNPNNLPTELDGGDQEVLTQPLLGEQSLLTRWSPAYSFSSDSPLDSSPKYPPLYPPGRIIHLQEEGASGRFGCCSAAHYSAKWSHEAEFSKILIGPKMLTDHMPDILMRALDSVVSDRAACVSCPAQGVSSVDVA
# HCV NS3 hel inh: inhibitors of HCV NS3 helicase, primary screen, biochemical, Cy5 molecular beacon fluorescence; Hepatitis C virus NS3 helicase; NS3 helicase DNA unwinding; inhibition, % at 10.9 µM; hit rate 0.56% among 290,000;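 active = inhibition above the mean of all tested compounds plus 3 SD, set per campaign, cut at about 35% in these data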;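 note: 0% = DMSO wells and 100% = thioflavine S control wells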
#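 Assay system – hepatitis C virus NS3 helicase domain fragment enzyme · Buffer or medium – MOPS pH 6.5, MgCl2, DTT, Tween20, BSA · Reagent – Cy5/quencher beacon DNA duplex and ATP to start · Compound – single 10.9 µM dose · Timing – 1 h at 25 °C · Technique – Cy5 beacon fluorescence read at start and 1 h · Measure – % inhibition of unwinding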
# GRK2 aptamer HTS: compounds blocking aptamer binding on GRK2 – biochemical, human GRK2, bead flow cytometry, HTS, primary screen | FAM-aptamer displacement from GRK2 | Beta-adrenergic receptor kinase 1 (Homo sapiens), P25098 | hit rate 0.59% among 330,000 | AID 488847, 2010 | inhibition of aptamer binding, % at 10 µM;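 active = inhibition of aptamer binding above 40%, roughly 3 SD of noise, on plates passing a quality check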;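 note: median bead fluorescence of bound FAM aptamer so fluorescent compounds give negative values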
# GPR7 antag: GPR7 receptor antagonists, primary screen, cell-based, fluorescence, single concentration; GPR7-expressing cells, fluorescence antagonist assay; Neuropeptides B/W receptor type 1 (Homo sapiens), P48145; AID 1861, 2009; hit rate 1.1% among 290,000; inhibition, % at 4.4 µM; in the data active = inhibition above about 16%, passing the limit was not always enough;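 note: cells stimulated with the agonist NPW; 0% = agonist with vehicle and 100% = vehicle without agonist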
# Numbers without * were called inactive; . = no result shown. Shown are actives, neighbours in structure and some others; about 2.2% of the full set was active somewhere.
SMILES,HCV core dimer,FID counter,DAGLB inh,HCV NS3 hel inh,GRK2 aptamer HTS,GPR7 antag
O=C(NCc1cccnc1)c1ccc(COc2ccccc2Br)o1,-15,-23,2,3,0,17
COc1cc2c(cc1NC(=O)CSc1nnc(Cc3cccs3)n1Cc1ccco1)oc1ccccc12,11,-2,-3,-3,0,-5
COc1ccccc1CN1CC(C(=O)N2CCOCC2)CCC1=O (stereo unspecified),0,-5,3,1,4,-5
CCC(C)Nc1nc2c(c(=O)n(C)c(=O)n2C)n1C (stereo unspecified),-1,-7,1,0,4,-8
Cc1ccc(-n2cc(CN3CCC(CO)(Cc4ccccc4)CC3)cn2)cc1,-7,24,.,-40,0,20*
Cc1cc(=O)oc2cc(OCC(=O)NCc3ccco3)ccc12,-4,94*,-2,0,4,-15
CN(Cc1cnccn1)C(=O)CC1C(=O)NCCN1Cc1c(F)cccc1Cl (stereo unspecified),-3,-4,-2,5,1,-11
CCOC(=O)c1ccc(N2C(=O)C3C(C2=O)C(C(=O)c2ccc(Cl)cc2)N2CCCC32)cc1 (stereo unspecified),74*,-18,0,29,3,7
O=S(=O)(c1cccc2cccnc12)n1cnc2ccccc21,-4,-4,-1,-5,5,12*
Cc1cccc(NS(=O)(=O)c2ccc(NC(=O)CN(c3cc([N+](=O)[O-])ccc3C)S(C)(=O)=O)cc2)c1,4,20,0,-5,6,66*
O=C(OCc1ccco1)c1ccc(S(=O)(=O)N2CCCCC2)cc1,80*,-10,2,16,5,-6
N#CCSc1nc2sc3c(c2c(=O)n1C1CCCCC1)CCCC3,-1,-6,-1,6,2,-14
Cn1c(SCC(=O)NC(=O)NCc2ccco2)nnc1-c1ccccc1,57*,-10,0,7,0,-9
Cc1ccc(Nc2nc(N)nc(CN3CCCCCC3)n2)c(C)c1,5,-2,-2,-12,0,20*
O=C1CC(N2C(=O)/C(=C/C=C/c3ccccc3)SC2=S)C(=O)N1c1ccccc1 (stereo unspecified),51*,-8,-1,10,19,-11
CN(C)S(=O)(=O)Nc1cc(Cl)cc(Cl)c1,0,-2,-1,8,0,-4
COc1ccccc1N(C)S(=O)(=O)c1ccc(C(=O)Nc2cccc(S(=O)(=O)N3CCOCC3)c2)cc1,.,.,-1,.,.,.
COc1cc(OC)cc(C(=O)Nc2cccc(-c3ccc(N4CCOCC4)nn3)c2)c1,0,.,3,.,5,.
N#CC(=C(O)COC(=O)CCC1CCCCC1)c1nc2ccccc2[nH]1,.,.,-1,.,.,.
O=C(OCc1cn([C@H]2CN(C(=O)c3cccs3)[C@@H](c3ccccc3)C[C@@H]2O)nn1)c1ccccc1,.,.,-3,.,.,.
CC(=O)c1ccc2c(c1)C1C=CCC1C(c1ccc(S(=O)(=O)N3CCOCC3)cc1)N2 (stereo unspecified),79*,-11,7,10,1,-6
O=C(NCc1ccco1)C(=O)NCC1OCCN1S(=O)(=O)c1ccc(F)cc1 (stereo unspecified),20,-6,0,6,0,-10
Cc1ccc(-n2c(SCC(=O)NCc3ccco3)nc3sc4c(c3c2=O)CC(C)(C)SC4)cc1,68*,-43,-1,29,2,-11
COC(=O)[C@]1(Cc2ccccc2)N[C@H](CN(C)S(=O)(=O)c2ccc(-c3ccccc3)cc2)[C@@H]2C(=O)N(Cc3ccccc3)C(=O)[C@@H]21,.,.,-6,.,4,.
N#CC1=C(N)NC(SCC(=O)O)=C(C#N)C12CCCC2,0,-3,-1,10,1,-4
SMILES,HCV core dimer,FID counter,DAGLB inh,HCV NS3 hel inh,GRK2 aptamer HTS,GPR7 antag
COc1ccc(N2CSC3=C(C#N)C(c4cc(OC)c(OC)cc4OC)CC(=O)N3C2)c(OC)c1 (stereo unspecified),9,-30,0,66*,4,2
Cc1cc(SCC(=O)NC(=O)NCc2ccco2)nc2c(C)cccc12,48*,-7,1,22,0,-6
CCN(CC(=O)Nc1ccc(OC)cc1)C(=O)CSCc1c(C)noc1C,.,.,-3,.,2,.
CC(=O)Nc1ccc(-c2csc(N/N=C\c3ccncc3)n2)cc1,14,-11,.,-2,3,-4
O=C(O)c1ccc2noc(-c3ccccc3)c2c1,-8,-6,2,14,1,1
COc1ccc(NC(=O)CCS(=O)(=O)c2ccc3c(c2)NC(=O)C(C)S3)cc1OC (stereo unspecified),2,-19,-4,1,0,-13
CC(NC(=O)COC(=O)Cc1cccs1)c1ccc(F)cc1 (stereo unspecified),.,.,-3,.,.,.
COc1cccc(N2CCN(S(=O)(=O)c3ccc4ccccc4c3)CC2)c1,.,.,-2,.,.,.
CC(=O)Nc1ccc(NC(=O)Cc2ccc(S(=O)(=O)N3CCCCC3)s2)cc1,60*,-9,-2,13,2,6
CSc1ccc2c(c1)C(N1CCN(C)CC1)Cc1ccccc1S2 (stereo unspecified),-15,20,2,-71,0,35*
COc1ccc(/C=C2\SC(=O)NC2=S)cc1OC,-7,2,4,5,1,6
O=C(OCn1ncc(Br)c(Br)c1=O)c1ccc(F)cc1,-57,-7,3,-7,6,25*
Cc1ccsc1/C=C/C1=Cc2c(sc(NC(=O)CSc3n[nH]c(N)n3)c2C#N)C(C)(C)C1,77*,-16,13,16,9,-7
COc1ccc(CC(=O)Nc2ccc(-c3nnc(-c4ccccc4)o3)cc2)cc1OC,83*,-3,-5,5,0,-1
Cc1ccc2nc(N3CCN(S(=O)(=O)c4ccc5c(c4)OCCO5)CC3)c(C#N)cc2c1,59*,-3,-4,-7,0,-7
COc1ccc(OC)c(C(c2nnnn2C2CCCC2)N2CCN(c3ccccc3F)CC2)c1 (stereo unspecified),7,-24,-4,-10,0,28*
COc1ccc(C(OCC(O)CN(C)C2CCCCC2)c2ccc(OC)cc2)cc1 (stereo unspecified),-14,26,-4,-55,0,20*
COc1ccc(NC(=O)c2c3c(nc4ccccc24)CCC3)cc1S(=O)(=O)N1CCOCC1,78*,-24,3,9,13,-7
C/C=C/C=C\C(=O)Nc1cccc(C2=NOC3(C2)C[C@@H](C(N)=O)N(C(=O)/C(C)=C/C)C3)c1 (stereo partly specified),52*,.,1,.,7,.
Cn1c(-c2ccc(F)cc2)cc2onc(-c3c(F)cccc3Cl)c2c1=O,.,.,-2,.,52*,.

# Bioassay records as filed in PubChem.
